Data from ChEMBL document CHEMBL1157968, “Chemical and cytotoxic constituents from the leaves of Cinnamomum kotoense” (2006).

How the values were obtained:
Type in all cases: functional
HeLa [1] = assay: Induction of apoptosis in human HeLa cells assessed as number of cells with decreased mitochondrial membrane potential at 100 uM after 24 hrs by measuring rhodamine 123 fluorescence intensity; design: scale not given: the % may be the effect or the level left
How it was run: (§1)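 Cells in DMEM/10% FCS, medium renewed at 80% confluence, then 100 µM agent (0.1% DMSO final) for 1–24 h. Stained with 5 µM rhodamine 123 for 30 min in the dark, washed, trypsinized and resuspended in PBS; flow cytometry, percentage of cells with weak rhodamine 123 staining (reduced ΔΨm); at least three experiments, representative shown.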

HeLa [2] = assay: Cell cycle arrest in human HeLa cells pretreated with 10 uM pifithrin-alpha for 1 hr assessed as subG1 phase accumulation at 100 uM after 24 hrs by FACS
How it was run: (§2)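 HeLa cells pretreated for 1 h with the listed agent (10 mM GSH ethyl ester, 10 µM dexamethasone, 10 µM pifithrin, 100 µM Boc-Asp(OMe)-fmk or 5 µM cyclosporin A), then given 100 µM compound for 24 h. Cells fixed in PBS-MeOH, stained with PI/RNase and analysed by flow cytometry for DNA content. At least three experiments, one representative shown.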

HeLa [3] = assay: Induction of apoptosis in human HeLa cells assessed as increase in intracellular glutathione-depleted cell population at 100 uM after 24 hrs by FACS
How it was run: (§3)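 HeLa cells at 80% confluence got fresh medium and were exposed for 24 h. Adherent and floating cells were pooled, adjusted to (1-2) × 10^6/mL and stained with 25 µM CMF-DA for 30 min at 37 °C. After washing, flow cytometry scored the percentage of GSH-negative cells. At least three experiments.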

HeLa [4] = assay: Cell cycle arrest in human HeLa cells pretreated with 10 mM glutathione ethyl ester for 1 hr assessed as G2/M phase accumulation at 100 uM after 24 hrs by FACS; how it was run: as §2
HeLa [5] = assay: Induction of apoptosis in human HeLa cells assessed as increase p53 expression at 100 uM after 6 hrs by FACS
How it was run: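 HeLa seeded at 5 × 10^5 cells/dish 48 h before, in DMEM with 10% FCS; medium renewed at 60% confluence, then 100 µM agent (0.1% DMSO final) for 0–24 h. Pooled floating and adherent cells fixed in 1% paraformaldehyde (15 min, 4 °C), permeabilized in 70% EtOH (30 min, 4 °C), then FITC-conjugated mouse anti-p53 mAb (1 h, 37 °C), PI/RNase counterstain; flow cytometry, % p53-positive cells; ≥3 experiments.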

HeLa [6] = assay: Cell cycle arrest in human HeLa cells assessed as G1 phase accumulation at 50 uM after 24 hrs by FACS
How it was run: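 HeLa cells seeded 5 × 10^5 per dish 48 h ahead in DMEM with 10% FCS, then exposed to compound for 24 h (DMSO 0.1% final). Adherent and floating cells pooled, fixed in PBS-MeOH (1:2) at 4 °C for at least 18 h, and stained with PI (50 µg/mL) plus RNase A for 30 min at room temperature. Flow cytometry at 488 nm excitation, doublets gated out; phase percentages taken from DNA histograms.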

HeLa [7] = assay: Cell cycle arrest in human HeLa cells pretreated with 5 uM cyclosporin A for 1 hr assessed as S phase accumulation at 100 uM after 24 hrs by FACS; how it was run: as §2
HeLa [8] = assay: Induction of apoptosis in human HeLa cells assessed as increase in intracellular glutathione-depleted cell population at 25 uM after 24 hrs by FACS; how it was run: as §3
HeLa [9] = assay: Induction of apoptosis in human HeLa cells pretreated with 10 uM pifithrin-alpha for 1 hr at 100 uM after 24 hrs by TUNEL assay
How it was run: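 HeLa in DMEM/10% FCS, untreated or pretreated 1 h with listed inhibitor, then 100 µM agent (0.1% DMSO final) for 24 h. Pooled cells fixed in 1% paraformaldehyde (30 min, 4 °C), 70% EtOH (30 min, −20 °C); strand breaks labelled with TdT/fluorescein-BrdUTP (1 h, 37 °C), PI/RNase counterstain; flow cytometry, % apoptotic cells; ≥3 experiments.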

HeLa [10] = assay: Cell cycle arrest in human HeLa cells pretreated with 10 uM pifithrin-alpha for 1 hr assessed as G1 phase accumulation at 100 uM after 24 hrs by FACS; how it was run: as §2
HeLa [11] = assay: Cell cycle arrest in human HeLa cells pretreated with 10 mM glutathione ethyl ester for 1 hr assessed as G1 phase accumulation at 100 uM after 24 hrs by FACS; how it was run: as §2
HeLa [12] = assay: Cell cycle arrest in human HeLa cells pretreated with 10 mM glutathione ethyl ester for 1 hr assessed as S phase accumulation at 100 uM after 24 hrs by FACS; how it was run: as §2
HeLa [13] = assay: Cell cycle arrest in human HeLa cells pretreated with 10 uM Dexamethasone for 1 hr assessed as subG1 phase accumulation at 100 uM after 24 hrs by FACS; how it was run: as §2
HeLa [14] = assay: Induction of apoptosis in human HeLa cells assessed as increase in intracellular glutathione-depleted cell population at 50 uM after 24 hrs by FACS; how it was run: as §3
HeLa [15] = assay: Cell cycle arrest in human HeLa cells pretreated with 100 uM Boc-Asp(OMe)-fmk for 1 hr assessed as S phase accumulation at 100 uM after 24 hrs by FACS; how it was run: as §2
HeLa [16] = assay: Induction of apoptosis in human HeLa cells assessed as increase in intracellular nitric oxide level at 100 uM after 3 hrs by FACS relative to untreated control
How it was run: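 HeLa cells at 80% confluence were exposed to 100 µM for 1, 3 or 24 h and then stained with 1 µM DAF-2 for 10 min in the dark. After trypsinization, DAF-2 fluorescence was measured by flow cytometry and taken as fold versus untreated cells. At least three experiments.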

HeLa [17] = assay: Induction of apoptosis in human HeLa cells assessed as number of cells with decreased mitochondrial membrane potential at 100 uM after 3 hrs by measuring rhodamine 123 fluorescence intensity; design: scale not given: the % may be the effect or the level left; how it was run: as §1

SMILES: CCCCCCCCCCCCC/C=C(/C(=O)OC)[C@@H](O)C(C)=O [SECOKOTOMOLIDE A]
- Activity (HeLa [1]): 75.1%
- Activity (HeLa [2]): 40.9%
- Activity (HeLa [3]): 98%
- Activity (HeLa [4]): 11.6%
- Activity (HeLa [5]): 3.2%
- Activity (HeLa [6]): 50.8%
- Activity (HeLa [7]): 14.4%
- Activity (HeLa [8]): 49%
- Activity (HeLa [9]): 57.3%
- Activity (HeLa [10]): 51.3%
- Activity (HeLa [11]): 80%
- Activity (HeLa [12]): 8.4%
- Activity (HeLa [13]): 47.7%
- Activity (HeLa [14]): 92%
- Activity (HeLa [15]): 13.6%
- fold change (FC) (HeLa [16]): 2.1
- Activity (HeLa [17]): 2.2%
